In the library only some 12% were active in any assay of this set; here they are far more common.
Rad51 HR inh: human RAD51 strand exchange inhibitors, primary screen, biochemical, fluorescence; DNA repair protein RAD51 homolog 1 (Homo sapiens), Q06609; inhibition, % at 10 µM; 200,000 compounds, 0.085% hits; hRad51 DNA strand exchange, fluorescence dequenching;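 active means inhibition above 40% at the single screening dose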;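 further: 0% = DMSO control wells and 100% = blanks with heterologous ssDNA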
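Material: hRad51 filaments on single-stranded DNA; Reagent: Donor/quencher-labelled 47-bp dsDNA substrate; Compound: 10 µM final, single point; Schedule: 37 °C 15-min filament assembly, 30-min compound preincubation, 15-min exchange; Technique: FRET fluorescence, excitation 485 nm, emission 520 nm; Benchmarks: control wells and blank wells on each plate.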
PKD1 inh: inhibitors of human PKD1 kinase, biochemical, fluorescence polarization; 200,000 compounds, 0.056% hits; Serine/threonine-protein kinase D1 (Homo sapiens), Q15139; PKD1 kinase fluorescence polarization assay; inhibition, % (concentration not given with the values)
Arbovirus inh: antivirals against arbovirus infection, primary screen, cell-based, full library, 10K replicate subset | 200,000 compounds, 0.37% hits | inhibition, % at 10 µM | arbovirus infection cell-based antiviral screen | AID 1251, 2008; in the data active means inhibition above about 30%
Wee1 stabilizer: Wee1 degradation inhibitors, primary screen, cell-based, HeLa, Wee1K328M-luciferase, luminescence; HeLa Luc-Wee1K328M stability; 100% = proteasome inhibitor MG132 effect; reporter increase, % at 5 µM; 220,000 compounds, 1.2% hits; AID 1321, 2008;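 active means activation above the mean of all tested compounds plus 3 SD, set per screening run, cut at about 8.8% in these data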;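 further: cells exposed to compound for 20 h before luminescence read; 0% = DMSO alone and 100% = MG132 at 30 µM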
Target sequence (P30291 whole entry K328M): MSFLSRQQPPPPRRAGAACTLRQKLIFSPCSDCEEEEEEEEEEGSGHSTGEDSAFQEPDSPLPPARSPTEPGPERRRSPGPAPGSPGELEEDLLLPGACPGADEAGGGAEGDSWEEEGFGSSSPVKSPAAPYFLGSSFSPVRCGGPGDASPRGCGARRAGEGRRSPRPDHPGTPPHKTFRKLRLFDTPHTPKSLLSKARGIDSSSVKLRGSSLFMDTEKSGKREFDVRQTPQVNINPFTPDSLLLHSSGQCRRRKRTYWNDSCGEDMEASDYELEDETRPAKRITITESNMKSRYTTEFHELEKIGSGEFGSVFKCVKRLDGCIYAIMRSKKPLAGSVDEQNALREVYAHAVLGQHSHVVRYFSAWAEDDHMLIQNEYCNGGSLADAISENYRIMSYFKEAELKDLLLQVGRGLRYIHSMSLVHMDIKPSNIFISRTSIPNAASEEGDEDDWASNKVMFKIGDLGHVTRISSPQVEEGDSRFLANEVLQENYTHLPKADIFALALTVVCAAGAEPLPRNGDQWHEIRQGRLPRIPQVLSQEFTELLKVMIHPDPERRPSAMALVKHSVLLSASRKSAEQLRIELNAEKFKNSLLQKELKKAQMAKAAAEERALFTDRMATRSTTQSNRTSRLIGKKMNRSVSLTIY
Lmaj promast: Leishmania major promastigote growth inhibition, primary screen | Leishmania major promastigotes, resazurin fluorescence viability | inhibition, % at 10 µM | 200,000 compounds, 9% hits;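 further: promastigotes grown with compound for 44 hours at 28 °C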
CHOP inhibitor: inhibitors of CHOP promoter induction, primary screen, cell-based, unfolded protein response, luciferase reporter. CHO-K1 CHOP-promoter luciferase, tunicamycin-induced, 15-18 h. AID 2732, 2010. inhibition, % at 10 µM. 220,000 compounds, 3.8% hits;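 active means compounds that reduced the stress-induced luciferase reporter signal by more than about 70% of percent inhibition, limit read from the data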;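 further: 0% = tunicamycin plus vehicle and 100% = wells without tunicamycin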
An asterisk follows results filed as active. Unless noted, no stated cut-off is given here; in the data, active means inhibition above about 50%; inactive means the rest.

`COc1ccc(/C=C2\SC(N3CCc4ccccc4C3)=NC2=O)cc1OC` gave Rad51 HR inh 2, PKD1 inh 4, Arbovirus inh 6, Wee1 stabilizer 0, Lmaj promast 12 and CHOP inhibitor 11.
`COc1ccc(-c2nc3ccccc3n2Cc2ccccc2)cc1` gave PKD1 inh -3, Arbovirus inh 1, Wee1 stabilizer -2, Lmaj promast 53* and CHOP inhibitor 27.
Screening Cc1ccc(-n2cc(CN3CCC(O)(c4ccccn4)CC3)c(-c3ccc(F)cc3)n2)cc1 returned Rad51 HR inh 25, PKD1 inh -7, Arbovirus inh -43, Wee1 stabilizer -1, Lmaj promast 73* and CHOP inhibitor 52.
For Cc1noc2c1C(c1ccc(N(C)C)cc1)C1=C(CC(C)(C)CC1=O)N2 (stereo unspecified) the results were Rad51 HR inh -4, PKD1 inh -4, Arbovirus inh -14, Wee1 stabilizer -1, Lmaj promast 4 and CHOP inhibitor 16.
Screening O=C(COC(=O)c1cncc(Br)c1)NC1CCCCCC1 returned Rad51 HR inh 2, PKD1 inh 7, Arbovirus inh 7, Wee1 stabilizer -3, Lmaj promast -8 and CHOP inhibitor 9.
For CN1CCN(CCCNC(=O)c2ccc(CSCc3cccc(Cl)c3)o2)CC1 the results were Rad51 HR inh -2, PKD1 inh 0, Arbovirus inh -9, Wee1 stabilizer -3, Lmaj promast 99* and CHOP inhibitor 10.
O=C(CN1CCC(n2nnc3cc(C(F)(F)F)ccc32)CC1)Nc1ccc2c(c1)CCC2 was read as Rad51 HR inh 5, PKD1 inh -5, Arbovirus inh -1, Wee1 stabilizer -2, Lmaj promast 50 and CHOP inhibitor 78*.
`COc1ccc(NC(C)C(=O)N/N=C/c2ccc([N+](=O)[O-])s2)cc1` (stereo unspecified) gave Rad51 HR inh -11, PKD1 inh -2, Arbovirus inh -27, Wee1 stabilizer 0, Lmaj promast 100* and CHOP inhibitor -21.
Screening COc1ccc2nc(SCC(=O)N3CCNC3=O)[nH]c2c1 returned Rad51 HR inh -3, PKD1 inh -8, Arbovirus inh -3, Wee1 stabilizer 9.0*, Lmaj promast -2 and CHOP inhibitor 43.
COc1nc2ccccc2nc1OC was read as PKD1 inh 1, Arbovirus inh 4, Wee1 stabilizer 2, Lmaj promast -6 and CHOP inhibitor 7.
For CC(NC(=O)C1CCC(CNc2c(N3CCCCC3)c(=O)c2=O)CC1)c1ccccc1 (stereo unspecified) the results were Wee1 stabilizer 0 and CHOP inhibitor 12.
`COC(=O)C1CCN(C(=O)COC(=O)CCc2nc3ccccc3c(=O)[nH]2)CC1` gave PKD1 inh 3, Arbovirus inh 2, Wee1 stabilizer -3, Lmaj promast -7 and CHOP inhibitor -9.
CCCCCc1c(C)nc(Nc2ccc(F)cc2)[nH]c1=O was read as Rad51 HR inh 9, PKD1 inh -2, Arbovirus inh 15, Wee1 stabilizer -1, Lmaj promast 16 and CHOP inhibitor 82*.
For CCN(Cc1ccccc1)C1CCN(Cc2ccc(SC)cc2)CC1 the results were Rad51 HR inh 9, PKD1 inh 4, Arbovirus inh -14, Wee1 stabilizer 0, Lmaj promast 85* and CHOP inhibitor 13.
Screening O=C(O)c1cccc(-c2ccc(/C=N/n3cnc4sc5c(c4c3=O)CCCC5)o2)c1 returned Rad51 HR inh 0, Wee1 stabilizer 4 and CHOP inhibitor 6.
For COc1ccc(Nc2nc3ccc(OC)cc3s2)cc1 the results were Rad51 HR inh 2, PKD1 inh -6, Arbovirus inh 21, Wee1 stabilizer -2, Lmaj promast -3 and CHOP inhibitor 4.
For CCOc1cc(C(N)=O)cc(Br)c1OCc1ccccc1 the results were Rad51 HR inh -2, PKD1 inh 2, Arbovirus inh 3, Wee1 stabilizer 2, Lmaj promast 100* and CHOP inhibitor 14.

From PubChem
